≈ marks a conversion by molar mass, not a printed value. Calls of active or inactive are those of the source. No cut-off for these calls is given here.
Experiments:
Aeromonas salmonicida = assay: Antimicrobial activity against Aeromonas salmonicida subsp. salmonicida CIP 103209T after 24 hrs by broth micro dilution assay; assay type: functional
Summary of the method: (§1)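 Compounds were in DMSO (at most 5% of total volume) and were incubated with the strain in PB medium in 96-well plates at 37 °C for 24 h with stirring. Growth was read as optical density at 630 nm. Runs were in triplicate and averaged. Wells without growth were plated on rich solid medium to tell bacteriostatic from bactericidal action.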

Vibrio anguillarum = assay: Antimicrobial activity against Vibrio anguillarum CIP 63.36T after 24 hrs by broth micro dilution assay; assay type: functional; summary of the method: as §1
Shewanella baltica = assay: Antimicrobial activity against Shewanella baltica CIP 105850T after 24 hrs by broth micro dilution assay; assay type: functional; summary of the method: as §1
Escherichia coli = assay: Antimicrobial activity against Escherichia coli CIP 54.8 after 24 hrs by broth micro dilution assay; assay type: functional; conditions: CIP 54.8, 24 h; summary of the method: as §1
Micrococcus luteus = assay: Antimicrobial activity against Micrococcus luteus CIP A270 after 24 hrs by broth micro dilution assay; assay type: functional; conditions: CIP A270, 24 h; summary of the method: as §1
Paracentrotus lividus [1] = assay: Antiproliferative activity against Paracentrotus lividus eggs assessed as inhibition of first cell division measured 75 mins post fertilization by inverted microscopy; conditions: 1.25 h
SH-SY5Y [2] = assay: Cytotoxicity against human SH-SY5Y cells assessed as decrease in cell viability after 24 hrs by MTT assay; assay type: functional, cell-based
Summary of the method: (§2)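 SH-SY5Y cells were grown in DMEM/F-12 with 10% FBS at 37 °C in 5% CO2. Cells were seeded at 5 × 10^4 per well one day ahead, then treated at 0.001–100 μM for 24 h. MTT at 500 μg/mL was added for 1 h at 37 °C, cells were lysed with 5% SDS, and absorbance was read at 595 nm. The saponin death control was subtracted, and IC50 came from a log(inhibitor)–response fit.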

SH-SY5Y [3] = assay: Induction of cell death in human SH-SY5Y cells at 15 uM pretreated with caspase inhibitor ZVAD-FMK for 24 hrs followed by compound addition measured after 6 hrs by MTT assay; assay type: functional, cell-based
Summary of the method: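 SH-SY5Y cells were seeded as for MTT and preincubated with 40 μM Z-VAD-FMK for 24 h. Compound was then added (5, 10, 15 μM) for 6 h, and viability was read by MTT as % of untreated cells. Staurosporine (0.5 μM) was the apoptosis control. Data are mean ± SEM of three independent experiments in triplicate, with Student's t test.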

SH-SY5Y [4] = assay: Induction of apoptosis in human SH-SY5Y cells at 6 uM after 6 hrs by Annexin V-FITC/PI staining based flow cytometry; assay type: functional
Summary of the method: (§3)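 SH-SY5Y cells were seeded at 1 × 10^6 per well and treated 6 h at 6 μM. Cells were washed in PBS and stained with annexin V–FITC and propidium iodide for 15 min. 10 000 events were analysed by imaging flow cytometry and classed as viable, apoptotic, late apoptotic or necrotic. Staurosporine (1 μM) was the death control. Data are mean ± SEM of three experiments, with Student's t test.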

SH-SY5Y [5] = assay: Induction of apoptosis in human SH-SY5Y cells assessed as necrotic cells at 6 uM after 6 hrs by Annexin V-FITC/PI staining based flow cytometry; assay type: functional; summary of the method: as §3
Paracentrotus lividus [6] = assay: Antiproliferative activity against Paracentrotus lividus eggs assessed as inhibition of first cell division at 2 uM measured 75 mins post fertilization by inverted microscopy relative to control; assay type: functional; conditions: 1.25 h
Summary of the method: (§4)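 Paracentrotus lividus gametes were collected after acetylcholine injection into the coelomic cavity. Fertilized eggs were incubated with compound at 0–30 μM in 96-well microplates. Dividing eggs were scored under an inverted microscope at 75 min post-fertilization, when control eggs had completed first cleavage. The percentage of dividing eggs was recorded.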

Paracentrotus lividus [7] = assay: Antiproliferative activity against Paracentrotus lividus eggs assessed as inhibition of first cell division at 4 uM measured 75 mins post fertilization by inverted microscopy relative to control; assay type: functional; conditions: 1.25 h; summary of the method: as §4
Paracentrotus lividus [8] = assay: Antiproliferative activity against Paracentrotus lividus eggs assessed as cells divided with formation of extracellular cytoplasmic granules at 5 uM measured 80 mins post fertilization by reversed optical microscopy; assay type: functional
Summary of the method: (§5)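 P. lividus fertilized eggs were kept with 5 μM compound, with controls in seawater containing 1% MeOH. Morphology was scored under a reversed optical microscope (20×) at 80 min, 120 min and 18 h post-fertilization. The percentage of each typical phenotype was recorded.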

Paracentrotus lividus [9] = assay: Antiproliferative activity against Paracentrotus lividus eggs assessed as inhibition of cell division at 5 uM measured 80 mins post fertilization by reversed optical microscopy; assay type: functional, organism-based; summary of the method: as §5
Paracentrotus lividus [10] = assay: Induction of morphological changes in Paracentrotus lividus eggs assessed as granulations of plasmic membrane at 5 uM measured 80 to 120 mins post fertilization by reversed optical microscopy; assay type: functional, organism-based; summary of the method: as §5
Paracentrotus lividus [11] = assay: Inhibition of cell division in Paracentrotus lividus eggs assessed as reduction in reaching mesenchymal blastula stage at 5 uM measured 18 hrs post fertilization by reversed optical microscopy; assay type: functional, organism-based; summary of the method: as §5
Paracentrotus lividus [12] = assay: Induction of morphological changes in Paracentrotus lividus eggs assessed as membrane blebbing at 5 uM measured 80 to 120 mins post fertilization by reversed optical microscopy; assay type: functional, organism-based; summary of the method: as §5
Paracentrotus lividus [13] = assay: Induction of DNA fragmentation in Paracentrotus lividus eggs at 5 uM measured 60 mins post fertilization by TUNEL based fluorescence assay; assay type: functional, organism-based
Summary of the method: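 P. lividus eggs were treated with 5 μM compound. Before first division (60 min post-fertilization), fluorescent TUNEL labelling of 3′-OH DNA ends was done. DNase-treated eggs served as positive control and untreated eggs as negative control.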

Paracentrotus lividus [14] = assay: Cell cycle arrest in Paracentrotus lividus eggs assessed as dispersion of condensed DNA in nucleus at 5 uM measured 60 mins post fertilization by DAPI staining staining based assay; assay type: functional, organism-based
Summary of the method: (§6)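 Fertilized P. lividus eggs were treated with 5 μM compound and stained with DAPI to show nuclear DNA at 30 and 60 min post-fertilization. Chromatin state was compared with untreated control eggs.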

Paracentrotus lividus [15] = assay: Induction of apoptosis in Paracentrotus lividus eggs assessed as DNA condensation at 5 uM measured 30 mins post fertilization by DAPI staining staining based assay; assay type: functional, organism-based; summary of the method: as §6
Paracentrotus lividus [16] = assay: Induction of apoptosis in Paracentrotus lividus eggs assessed as DNA localization at nuclear periphery at 5 uM measured 30 mins post fertilization by DAPI staining staining based assay; assay type: functional, organism-based; summary of the method: as §6
SH-SY5Y [17] = assay: Cytotoxicity against human SH-SY5Y cells assessed as decrease in cell viability at 0.001 to 100 uM after 24 hrs by MTT assay; assay type: functional, cell-based; summary of the method: as §2
SH-SY5Y [18] = assay: Induction of apoptosis in human SH-SY5Y cells at 1 uM after 6 hrs by Annexin V-FITC/PI staining based flow cytometry; assay type: functional, cell-based
Summary of the method: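 SH-SY5Y cells in DMEM/F-12 with 10% FBS at 37 °C, 5% CO2, seeded at 1 × 10^6 cells per well and exposed 6 h. They were then washed in PBS, stained 15 min with annexin V–FITC plus propidium iodide in binding buffer, and 10 000 events were read by imaging flow cytometry. Cells were classed as viable, apoptotic, late apoptotic or necrotic. Three independent experiments; mean ± SEM; Student's t test vs untreated cells.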

| MIC (Aeromonas salmonicida) | MIC (Vibrio anguillarum) | MIC (Shewanella baltica) | MIC (Escherichia coli) | MIC (Micrococcus luteus) | Compound | IC50 (Paracentrotus lividus [1]) | IC50 (SH-SY5Y [2]) | further results |
| --- | --- | --- | --- | --- | --- | --- | --- | --- |
| 6.7 to 7 µM (≈ 4.96 to 5.19 µg/mL) | 7 to 7.4 µM (≈ 5.19 to 5.48 µg/mL) | 16 µM (≈ 11.9 µg/mL) | 14 µM (≈ 10.4 µg/mL) | 17 µM (≈ 12.6 µg/mL) | CCCCC[C@H]1OC(=O)[C@H]([C@@H](C)CC)N(C)C(=O)[C@@H]2CCCN2C(=O)[C@H](Cc2ccccc2)OC(=O)[C@H](C(C)C)N(C)C(=O)[C@H](C(C)C)NC(=O)[C@H]1C | 7 µM | 6 µM | Activity (SH-SY5Y [3]): Active; Activity (SH-SY5Y [4]): 7.9%; Activity (SH-SY5Y [5]): 36% |
| 9.4 µM (≈ 6.95 µg/mL) | 8.5 µM (≈ 6.28 µg/mL) | 22 µM (≈ 16.3 µg/mL) | 12 µM (≈ 8.87 µg/mL) | 29 µM (≈ 21.4 µg/mL) | C=CCCC[C@H]1OC(=O)[C@H]([C@@H](C)CC)N(C)C(=O)[C@@H]2CCCN2C(=O)[C@H](Cc2ccccc2)OC(=O)[C@H](C(C)C)N(C)C(=O)[C@H](C(C)C)NC(=O)[C@H]1C | 3.9 µM | 14 µM | inhibition at 2 µM (Paracentrotus lividus [6]): 10%; inhibition at 4 µM (Paracentrotus lividus [7]): 60%; Activity (Paracentrotus lividus [8]): 8%; inhibition (Paracentrotus lividus [9]): Active; Activity (Paracentrotus lividus [10]): Active; inhibition (Paracentrotus lividus [11]): Active; Activity (Paracentrotus lividus [12]): Active; Activity (Paracentrotus lividus [13]): Active; Activity (Paracentrotus lividus [14]): Active; Activity (Paracentrotus lividus [15]): Active; Activity (Paracentrotus lividus [16]): Active |
| 27 µM (≈ 19.9 µg/mL) | 33 µM (≈ 24.3 µg/mL) | > 50 µM | 35 µM (≈ 25.8 µg/mL) | 47 µM (≈ 34.6 µg/mL) | C#CCCC[C@H]1OC(=O)[C@H]([C@@H](C)CC)N(C)C(=O)[C@@H]2CCCN2C(=O)[C@H](Cc2ccccc2)OC(=O)[C@H](C(C)C)N(C)C(=O)[C@H](C(C)C)NC(=O)[C@H]1C | 11 µM |  | Activity (SH-SY5Y [17]): inactive |
|  |  |  |  |  | CN[C@@H]1C[C@H]2O[C@@](C)([C@@H]1OC)n1c3ccccc3c3c4c(c5c6ccccc6n2c5c31)C(=O)NC4 |  |  | Activity (SH-SY5Y [18]): Active |
